Assay results reported in paper PMC6750927 (Science Advances, 2019).
Each block holds one compound with its values, some of them ahead of it.

What was measured:
Hsp90-Cdc37 PPI = Hsp90-Cdc37 PPI (Homo sapiens, UniProt P07900); assay: Hsp90-Cdc37 HTRF assay; type: binding; details: dose-dependent
Outline: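 His-tagged Hsp90 and GST-tagged Cdc37 premixed at 80 nM final in PBS with 200 mM KF, pH 7.4. Twofold dilutions of test compound (seven concentrations) added for 1 h at 37°C. HTRF read at excitation 320 nm, emission 665 and 620 nm; ratio = (665/620) × 10,000. n = 3 wells, from three independent experiments.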

Hsp90 ATPase activity = Hsp90 ATPase activity (Homo sapiens, UniProt P07900); assay: Hsp90 ATPase assay; type: biochemical
Outline: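 Hsp90 ATPase measured with an ADP Hunter Plus kit at 37°C. Compound, Hsp90 (5 μM as added) and ATP (100 μM as added) combined in equal parts for 1 h. Background taken without protein or compound; protein alone set as 100% activity. n = 3 wells, from three independent experiments.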

Hsp90 ATP binding site = Hsp90 ATP binding site (Homo sapiens, UniProt P07900); assay: ATP binding site competitive FP assay
Outline: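 Competition for the Hsp90 ATP site by fluorescence polarization with a fluorescein isothiocyanate–geldanamycin probe. Read at excitation 485 nm and emission 535 nm. Inhibition rate derived by a previously reported method. n = 3 wells, from three independent experiments.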

Cdc37, wild type = Cdc37, wild type (UniProt Q16543); assay: ITC
Cdc37 Q208A mutant = Cdc37 Q208A mutant (UniProt Q16543); assay: ITC
Cdc37 R246A mutant = Cdc37 R246A mutant (UniProt Q16543); assay: ITC
Sequence of Cdc37 R246A mutant (Q16543 whole entry R246A): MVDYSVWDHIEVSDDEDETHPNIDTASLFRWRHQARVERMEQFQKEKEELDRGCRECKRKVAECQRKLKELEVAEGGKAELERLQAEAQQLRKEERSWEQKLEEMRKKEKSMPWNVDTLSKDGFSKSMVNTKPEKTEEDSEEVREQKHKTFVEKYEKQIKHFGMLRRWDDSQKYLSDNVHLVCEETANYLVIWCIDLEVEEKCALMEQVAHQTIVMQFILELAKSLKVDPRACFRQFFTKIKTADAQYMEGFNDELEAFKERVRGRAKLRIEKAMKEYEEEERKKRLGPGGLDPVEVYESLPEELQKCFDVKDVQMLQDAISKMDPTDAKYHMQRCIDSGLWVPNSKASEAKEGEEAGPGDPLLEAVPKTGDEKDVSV

Sequence of Cdc37, wild type (Q16543 whole entry): as the sequence (Q16543 whole entry R246A) above, with A246R counted along it
Sequence of Cdc37 Q208A mutant (Q16543 whole entry Q208A): as the sequence (Q16543 whole entry R246A) above, with Q208A, A246R counted along it

inhibition of Hsp90-Cdc37 binding (IC50) (Hsp90-Cdc37 PPI): no activity
IC50 (Hsp90 ATPase activity): 0.16 µM
IC50 (Hsp90 ATP binding site): 0.012 µM
Compound: CC(C)c1cc(C(=O)N2Cc3ccc(CN4CCN(C)CC4)cc3C2)c(O)cc1O [AT13387]

Kd (Cdc37, wild type): 8.85 µM
Compound: Hsp90 R46A mutant (from UniProt P07900 1-732) (natural protein)

Kd (Cdc37 Q208A mutant): 3.51 µM
Kd (Cdc37 R246A mutant): 6.02 µM
Kd (Cdc37, wild type): 2.17 µM
Compound: Heat shock protein 90 (Hsp90), wild type, His-tagged (from UniProt P07900 1-732) (natural protein)

Kd (Cdc37, wild type): 6.85 µM
Compound: Hsp90 Y61A mutant (from UniProt P07900 1-732) (natural protein)
